Experimental data pooled from the literature.
Each line is one published result; the experiments were not run side by side.
Target: Serine/threonine-protein kinase pim-2 (PIM2, Homo sapiens, UniProt Q9P1W9)

| Structure (SMILES) | assay | setting | quantity | result |
| --- | --- | --- | --- | --- |
| CCCCC(=O)Nc1ccc(-c2ccc3ncn(CCC)c(=O)c3c2)cn1 | binding, competition with immobilised ligand | 0.5 µM | remaining binding | 100% |
| Cc1ccc(NC(=O)c2ccnc(C(F)(F)F)c2)cc1-c1cc(OCCO)nc(N2CCOCC2)c1 | binding | 1 µM | remaining binding | 82% |
| C=CC(=O)N1CCC[C@@H](n2nc(-c3ccc(Oc4ccccc4)cc3)c3c(N)ncnc32)C1 | enzyme activity, inhibitor | 1 µM | inhibition | 3% |
| C#Cc1cc(-c2cc(Nc3nc(N[C@@H](C)c4ccc(F)cn4)ncc3Cl)n[nH]2)ccc1C=O | enzyme activity, inhibitor | 0.2 µM | inhibition | 2.74% |
| COc1ccc2oc(-c3ccc4nc(N)oc4c3)c/c(=N\c3ccccc3NC(=O)CCN)c2c1 | binding | 1 µM | remaining binding | 103% |
| N#Cc1ccc(NC(=O)Nc2ccccc2)cc1 | cell-free assay, competition with immobilised ligand | 25 µM | remaining binding | 100% |
| C1=C/COCc2cc(ccc2OCCN2CCCC2)Nc2nccc(n2)-c2cccc(c2)COC/1 | binding | 0.1 µM | remaining binding | 100% |
| C#Cc1cnc(Nc2ccnc(CO)c2)nc1Nc1ccccc1S(C)(=O)=NC#N (stereo not shown) | cell-free assay | 1 µM | remaining signal | 100% |
| CC#CC(=O)N1CCC[C@H]1c1nc(-c2ccc(C(=O)Nc3ccccn3)cc2)c2c(N)nccn12 | enzyme activity, inhibitor | 1 µM | inhibition | 0% |
| CN1CCN(C(=O)c2ccc(NC(=O)Nc3ccc(N(C)c4ccnc(Nc5ccc(CS(C)(=O)=O)cc5)n4)cc3)cc2)CC1 | binding | 1 µM | remaining binding | 100% |
